Measurements taken from article PMC6955414 (British Journal of Clinical Pharmacology, 2019).
Where two headings read alike, the source gives them in different places.

What was measured:
[1] = type: in vivo, human; details: for AUC0–inf, geometric mean / Cmax, geometric mean / AUC_% Extrap / CL/F / Cmax / T1/2 / Tmax / Vz/F / median Tmax: single 200 μg s.c.; for AUC_% Extrap / CL/F / Cmax / T1/2 / Tmax / Vz/F: mean ± SD
Outline: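 Open-label phase I study in renally impaired and matched normal-function adults (CLcr ≥90 mL/min), with or without T2DM. A single abdominal s.c. injection was given at 08:00, followed by a standard breakfast. […] Parameters came from noncompartmental analysis; log-transformed AUC0–inf ratios to the normal group were given with 90% CI.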

Safety evaluation = type: in vivo, human
Outline: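 Single abdominal s.c. 200 μg dose given fasting on day 1. Monitoring covered adverse events, vital signs, physical examination, fasting venous glucose, blood and urine routine, blood biochemistry and 12-lead ECG. Assessments were at 24, 144, 312 and 720 h post-dose. The safety set comprised all dosed subjects with post-dose safety data.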

[2] = cited from earlier work
[3] = Mild impairment (n=8), single 200 μg s.c.
[4] = Moderate impairment (n=8), single 200 μg s.c.
[5] = Normal renal function (n=10), single 200 μg s.c.
[6] = all groups (26 subjects), single 200 μg s.c.

Polyethylene glycol loxenatide [PEX168]
AUC0–inf, geometric mean ([1]; Mild impairment (n=8)): 16 500 h^*ng/mL | Cmax, geometric mean ([1]; Mild impairment (n=8)): 48.5 ng/mL | AUC_% Extrap ([1]; Mild renal impairment, n=8): 3.49 ± 1.32% | CL/F ([1]; Mild renal impairment, n=8): 0.0136 ± 0.00657 L/h | Cmax ([1]; Mild renal impairment, n=8): 54.1 ± 29.7 ng/mL | T1/2 ([1]; Mild renal impairment, n=8): 117 ± 16.5 h | Tmax ([1]; Mild renal impairment, n=8): 123 ± 15.4 h | Vz/F ([1]; Mild renal impairment, n=8): 2.28 ± 1.09 L | AUC0–inf, geometric mean ([1]; Moderate impairment (n = 7)): 29 200 h^*ng/mL | Cmax, geometric mean ([1]; Moderate impairment (n = 7)): 73.1 ng/mL | AUC_% Extrap ([1]; Moderate renal impairment, n=7): 6.92 ± 1.75% | CL/F ([1]; Moderate renal impairment, n=7): 0.00711 ± 0.0022 L/h | Cmax ([1]; Moderate renal impairment, n=7): 78.1 ± 35.9 ng/mL | T1/2 ([1]; Moderate renal impairment, n=7): 163 ± 14.7 h | Tmax ([1]; Moderate renal impairment, n=7): 144 ± 33.9 h | Vz/F ([1]; Moderate renal impairment, n=7): 1.69 ± 0.61 L | AUC0–inf, geometric mean ([1]; Normal (n = 8)): 14 600 h^*ng/mL | Cmax, geometric mean ([1]; Normal (n = 8)): 56.6 ng/mL | CL/F ([1]; Normal renal function, n=8): 0.0140 ± 0.00298 L/h | Tmax ([1]; Normal renal function, n=8): 114 ± 45.8 h | Vz/F ([1]; Normal renal function, n=8): 2.44 ± 0.56 L | median Tmax ([1]; mild impairment group): 120 h | Cmax, geometric mean ratio normal vs mild ([1]; mild impairment relative to normal renal function, 90%CI 61.5–119): 85.6% | AUC0–inf, geometric mean ratio normal vs mild ([1]; mild impairment relative to normal renal function, 90%CI 82.1–156): 113% | AUC0–inf increase compared to the normal group ([1]; mild renal impairment): 13.1% | Cmax reduction compared to the normal group ([1]; mild renal impairment): 14.3% | median Tmax ([1]; moderate impairment group): 144 h | Cmax, geometric mean ratio normal vs moderate ([1]; moderate impairment relative to normal renal function, 90%CI 91.7–182): 129% | AUC0–inf, geometric mean ratio normal vs moderate ([1]; moderate impairment relative to normal renal function, 90%CI 144–280): 201% | AUC0–inf increase compared to the normal group ([1]; moderate renal impairment): 100.7% | Cmax increase compared to the normal group ([1]; moderate renal impairment): 29.1% | median Tmax ([1]; normal group): 96 h | Treatment-emergent AE: Abdominal discomforts, % (Safety evaluation; [3]): 0% | Treatment-emergent AE: Acute kidney injury, % (Safety evaluation; [3]): 0% | Treatment-emergent AE: Anaemia, % (Safety evaluation; [3]): 0% | Treatment-emergent AE: Bloating, % (Safety evaluation; [3]): 25% | Treatment-emergent AE: Hiccup, % (Safety evaluation; [3]): 12.5% | Treatment-emergent AE: Increased white blood cell count, % (Safety evaluation; [3]): 0% | Treatment-emergent AE: Nausea, % (Safety evaluation; [3]): 50% | Treatment-emergent AE: Oropharyngeal discomfort, % (Safety evaluation; [3]): 12.5% | Treatment-emergent AE: Overall AEs, % (Safety evaluation; [3]): 87.5% | Treatment-emergent AE: Retching, % (Safety evaluation; [3]): 0% | Treatment-emergent AE: Vomiting, % (Safety evaluation; [3]): 50% | Treatment-emergent AE: Abdominal discomforts, % (Safety evaluation; [4]): 0% | Treatment-emergent AE: Acute kidney injury, % (Safety evaluation; [4]): 12.5% | Treatment-emergent AE: Anaemia, % (Safety evaluation; [4]): 12.5% | Treatment-emergent AE: Bloating, % (Safety evaluation; [4]): 0% | Treatment-emergent AE: Hiccup, % (Safety evaluation; [4]): 12.5% | Treatment-emergent AE: Increased white blood cell count, % (Safety evaluation; [4]): 12.5% | Treatment-emergent AE: Nausea, % (Safety evaluation; [4]): 62.5% | Treatment-emergent AE: Oropharyngeal discomfort, % (Safety evaluation; [4]): 0% | Treatment-emergent AE: Overall AEs, % (Safety evaluation; [4]): 87.5% | Treatment-emergent AE: Retching, % (Safety evaluation; [4]): 12.5% | Treatment-emergent AE: Vomiting, % (Safety evaluation; [4]): 50% | Treatment-emergent AE: Abdominal discomforts, % (Safety evaluation; [5]): 10% | Treatment-emergent AE: Acute kidney injury, % (Safety evaluation; [5]): 0% | Treatment-emergent AE: Anaemia, % (Safety evaluation; [5]): 0% | Treatment-emergent AE: Bloating, % (Safety evaluation; [5]): 50% | Treatment-emergent AE: Hiccup, % (Safety evaluation; [5]): 0% | Treatment-emergent AE: Increased white blood cell count, % (Safety evaluation; [5]): 0% | Treatment-emergent AE: Nausea, % (Safety evaluation; [5]): 20% | Treatment-emergent AE: Oropharyngeal discomfort, % (Safety evaluation; [5]): 0% | Treatment-emergent AE: Overall AEs, % (Safety evaluation; [5]): 70% | Treatment-emergent AE: Retching, % (Safety evaluation; [5]): 0% | Treatment-emergent AE: Vomiting, % (Safety evaluation; [5]): 0% | AE: gastrointestinal disorders, subjects (Safety evaluation; [6]): 80.8% | AE: laboratory tests, subjects (Safety evaluation; [6]): 42.3% | AE: metabolism and nutrition disorders, subjects (Safety evaluation; [6]): 42.3% | Treatment-emergent AE: gastrointestinal disorders, subjects (Safety evaluation; all groups, single 200 μg s.c., including nausea, vomiting and bloating): 80.8% | Tolerability (Safety evaluation; single dose of 200 μg, patients with mild-to-moderate renal impairment): well tolerated

exenatide
in vivo half-life [2]: 2 to 3 h
